The values that follow come from ChEMBL document CHEMBL4406821, “Novel dual inhibitors targeting CDK4 and VEGFR2 synergistically suppressed cancer progression and angiogenesis” (Eur J Med Chem, 2019).

Data set [1] has as its system T47D. Briefly: Induction of apoptosis in human T47D cells assessed as decrease in Ki67 expression at 20 to 40 nM incubated for 48 hrs by Western blot analysis. Format: functional, cell-based. In outline:
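Cancer cells were exposed to graded concentrations for 48 h, washed three times in PBS and lysed in RIPA buffer. Immunoblots were probed with anti-Rb, anti-phospho-Rb, anti-Ki67 and anti-Bcl-2, each at 1:1000. β-actin served as loading control.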

For data set [2], the system named is HeLa. Briefly: Induction of apoptosis in human HeLa cells assessed as decrease in Ki67 expression at 40 to 80 nM incubated for 48 hrs by Western blot analysis. Format: functional, cell-based. In outline: (§1)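 Cells were treated for 48 h, washed three times with PBS, and lysed in RIPA buffer. Immunoblots used anti-Rb, anti-phospho-Rb, anti-Ki67 and anti-Bcl-2 (each 1:1000), with β-actin as loading control.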

Data set [3] deals with Epidermal growth factor receptor (Homo sapiens), P00533 [L858R]. Briefly: Inhibition of recombinant human EGFR L858R mutant (696 to end residues) at 1 uM using poly(Glu, Tyr) 4:1 as substrate incubated for 40 mins in presence of [gamma-33P]-ATP by scintillation counting method relative to control. In outline: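 Kinase panel profiling at 1 μM performed by Eurofins KinaseProfiler; percent inhibition reported as mean of two independent experiments.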

Data set [4] has as its target Insulin-like growth factor 1 receptor (Homo sapiens) (UniProt P08069). Briefly: Inhibition of recombinant human IGF1R (959 to end residues) at 1 uM using KKKSPGEYVNIEFG as substrate incubated for 40 mins in presence of [gamma-33P]-ATP by scintillation counting method relative to control.
Data set [5] has as its target Mitogen-activated protein kinase kinase kinase 2 (Homo sapiens) (UniProt Q9Y2U5). Briefly: Inhibition of recombinant human full length MEKK2 at 1 uM using myelin basic protein as substrate incubated for 40 mins in presence of [gamma-33P]-ATP by scintillation counting method relative to control.
In data set [6] the target is Dual specificity mitogen-activated protein kinase kinase 6 (Homo sapiens) (UniProt P52564). Briefly: Inhibition of recombinant human MKK6 (4 to end residues) at 1 uM using unactive SAPK2a as substrate incubated for 40 mins in presence of [gamma-33P]-ATP by scintillation counting method relative to control.
Data set [7] addresses Serine/threonine-protein kinase Nek1 (Homo sapiens) (UniProt Q96PY6). Briefly: Inhibition of recombinant human NEK1 (1 to 505 residues) at 1 uM using RLGRDKYKTLRQIRQ as substrate incubated for 40 mins in presence of [gamma-33P]-ATP by scintillation counting method relative to control.
For data set [8], the target named is Protein kinase C iota type (Homo sapiens) (UniProt P41743). Briefly: Inhibition of recombinant human full length PKCiota at 1 uM using ERMRPRKRQGSVRRRV as substrate incubated for 40 mins in presence of [gamma-33P]-ATP by scintillation counting method relative to control.
For data set [9], the target named is cGMP-dependent protein kinase 1 (Homo sapiens) (UniProt Q13976). Briefly: Inhibition of recombinant human full length PKG1beta at 1 uM using RRRLSFAEPG as substrate incubated for 40 mins in presence of [gamma-33P]-ATP by scintillation counting method relative to control.
The target of data set [10] is Protein kinase C eta type (Homo sapiens) (UniProt P24723). Briefly: Inhibition of recombinant human full length PKCeta (2 to end residues) at 1 uM using ERMRPRKRQGSVRRRV as substrate incubated for 40 mins in presence of [gamma-33P]-ATP by scintillation counting method relative to control.
Data set [11] addresses Serine/threonine-protein kinase TAO3 (Homo sapiens) (UniProt Q9H2K8). Briefly: Inhibition of recombinant human TAO3 (1 to 411 residues) at 1 uM using myelin basic protein as substrate incubated for 40 mins in presence of [gamma-33P]-ATP by scintillation counting method relative to control.
In data set [12] the target is Tyrosine-protein kinase Yes (Homo sapiens) (UniProt P07947). Briefly: Inhibition of recombinant human full length YES at 1 uM using poly(Glu, Tyr) 4:1 as substrate incubated for 40 mins in presence of [gamma-33P]-ATP by scintillation counting method relative to control.
The target of data set [13] is CDK6/cyclin D3 (Homo sapiens) (UniProt P30281+Q00534). Briefly: Inhibition of recombinant human full length CDK6/cyclinD3 at 1 uM using histone H1 as substrate incubated for 40 mins in presence of [gamma-33P]-ATP by scintillation counting method relative to control. It counts as protein-complex assay.
Data set [14] concerns the target Fibroblast growth factor receptor 2 (Homo sapiens) (UniProt P21802). Briefly: Inhibition of recombinant human FGFR2 (456 to 770 residues) at 1 uM using poly(Glu, Tyr) 4:1 as substrate incubated for 40 mins in presence of [gamma-33P]-ATP by scintillation counting method relative to control.
For data set [15], the target named is PI3-kinase p110-delta/p85-alpha (Homo sapiens) (UniProt P27986+O00329). Briefly: Inhibition of recombinant human full length PI3K p110delta/p85alpha at 1 uM using phosphatidylinositol-4, 5-bisphosphate as substrate incubated for 40 mins in presence of [gamma-33P]-ATP by scintillation counting method relative to control. Format: protein-complex assay.
For data set [16], the system named is SiHa. Briefly: Induction of cell cycle arrest in human SiHa cells assessed as decrease in cell accumulation in S phase at 40 to 80 nM incubated for 36 hrs by propidium iodide staining based flow cytometry. It counts as functional. In outline:
(§2)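 Cells were treated with graded concentrations for 36 h, then fixed overnight in 70% ice-cold ethanol at 4°C and resuspended in PBS. Staining used 50 µg/ml PI plus 5 µg/ml RNase at 37°C for 30 min. DNA content was analysed by FACS to give G0/G1, S and G2/M fractions.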

For data set [17], the system named is HeLa. Briefly: Induction of apoptosis in human HeLa cells assessed as decrease in Bcl2 expression at 40 to 80 nM incubated for 48 hrs by Western blot analysis. Format: functional, cell-based. In outline: as §1
A short description of data set [18]: Toxicity in BALB/c mouse assessed as effect on blood parameter by measuring hematocrit at 40 mg/kg, po administered once two days for 4 times by hematology analyzer. Particulars: in vivo.
Data set [19] has as its system T47D. Briefly: Induction of cell cycle arrest in human T47D cells assessed as accumulation in G2/M phase at 40 nM incubated for 36 hrs by propidium iodide staining based flow cytometry. Format: functional. In outline:
as §2

For data set [20], the system named is SiHa. Briefly: Induction of apoptosis in human SiHa cells at 40 nM incubated for 48 hrs by annexin V FITC and propidium iodide staining based flow cytometry. Format: functional, cell-based. In outline:
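Annexin V-FITC/PI double staining with flow-cytometric readout. MDA-MB-231, T-47D, SiHa and HeLa cells were treated with graded concentrations for 48 h. MDA-MB-231 and T-47D were grown in DMEM and SiHa in 1640 medium, each with 10% FBS and 1% penicillin/streptomycin at 37°C under 5% CO2. Early- and late-stage apoptotic fractions were scored.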

For data set [21], the target named is Vascular endothelial growth factor receptor 2 (Homo sapiens, UniProt P35968). Particulars: HUVEC, 40 nM.

The source made the active and inactive calls. The calls are words filed in the database; no cut-off is given here.

Serine/threonine-protein kinase Nek1 (Homo sapiens), sequence (Q96PY6 whole entry, the tested form may be a part): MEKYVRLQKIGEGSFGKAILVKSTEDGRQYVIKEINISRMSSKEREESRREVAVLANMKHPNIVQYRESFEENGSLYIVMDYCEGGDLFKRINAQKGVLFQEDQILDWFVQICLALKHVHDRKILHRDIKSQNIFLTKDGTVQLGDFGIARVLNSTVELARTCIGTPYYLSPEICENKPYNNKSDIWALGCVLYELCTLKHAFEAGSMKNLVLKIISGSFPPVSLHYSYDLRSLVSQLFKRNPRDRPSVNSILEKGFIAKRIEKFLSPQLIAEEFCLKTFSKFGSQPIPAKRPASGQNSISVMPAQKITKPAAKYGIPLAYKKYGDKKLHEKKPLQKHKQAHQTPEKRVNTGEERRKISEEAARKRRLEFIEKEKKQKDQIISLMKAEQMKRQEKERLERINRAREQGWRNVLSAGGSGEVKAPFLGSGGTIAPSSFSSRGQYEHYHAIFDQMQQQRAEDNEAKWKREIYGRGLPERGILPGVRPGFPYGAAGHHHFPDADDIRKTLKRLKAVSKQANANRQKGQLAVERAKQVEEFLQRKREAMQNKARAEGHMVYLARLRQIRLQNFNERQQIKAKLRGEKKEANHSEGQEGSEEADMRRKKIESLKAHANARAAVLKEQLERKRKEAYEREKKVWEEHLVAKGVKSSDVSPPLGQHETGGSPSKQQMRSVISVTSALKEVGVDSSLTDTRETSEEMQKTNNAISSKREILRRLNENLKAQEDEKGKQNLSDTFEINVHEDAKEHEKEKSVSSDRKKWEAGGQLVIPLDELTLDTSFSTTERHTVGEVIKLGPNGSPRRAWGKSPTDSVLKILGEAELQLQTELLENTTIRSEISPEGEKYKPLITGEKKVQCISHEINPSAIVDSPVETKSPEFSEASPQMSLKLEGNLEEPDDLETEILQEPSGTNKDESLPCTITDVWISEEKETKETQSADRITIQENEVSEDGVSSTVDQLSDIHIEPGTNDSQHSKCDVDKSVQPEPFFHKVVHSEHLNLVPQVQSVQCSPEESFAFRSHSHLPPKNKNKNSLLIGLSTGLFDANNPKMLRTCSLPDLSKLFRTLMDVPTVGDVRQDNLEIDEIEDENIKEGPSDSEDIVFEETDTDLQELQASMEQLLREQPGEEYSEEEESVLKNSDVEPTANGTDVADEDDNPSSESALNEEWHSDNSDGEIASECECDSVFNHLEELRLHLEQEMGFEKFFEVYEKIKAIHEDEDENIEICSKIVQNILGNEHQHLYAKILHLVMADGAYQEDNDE
Serine/threonine-protein kinase TAO3 (Homo sapiens), sequence (Q9H2K8 whole entry, the tested form may be a part): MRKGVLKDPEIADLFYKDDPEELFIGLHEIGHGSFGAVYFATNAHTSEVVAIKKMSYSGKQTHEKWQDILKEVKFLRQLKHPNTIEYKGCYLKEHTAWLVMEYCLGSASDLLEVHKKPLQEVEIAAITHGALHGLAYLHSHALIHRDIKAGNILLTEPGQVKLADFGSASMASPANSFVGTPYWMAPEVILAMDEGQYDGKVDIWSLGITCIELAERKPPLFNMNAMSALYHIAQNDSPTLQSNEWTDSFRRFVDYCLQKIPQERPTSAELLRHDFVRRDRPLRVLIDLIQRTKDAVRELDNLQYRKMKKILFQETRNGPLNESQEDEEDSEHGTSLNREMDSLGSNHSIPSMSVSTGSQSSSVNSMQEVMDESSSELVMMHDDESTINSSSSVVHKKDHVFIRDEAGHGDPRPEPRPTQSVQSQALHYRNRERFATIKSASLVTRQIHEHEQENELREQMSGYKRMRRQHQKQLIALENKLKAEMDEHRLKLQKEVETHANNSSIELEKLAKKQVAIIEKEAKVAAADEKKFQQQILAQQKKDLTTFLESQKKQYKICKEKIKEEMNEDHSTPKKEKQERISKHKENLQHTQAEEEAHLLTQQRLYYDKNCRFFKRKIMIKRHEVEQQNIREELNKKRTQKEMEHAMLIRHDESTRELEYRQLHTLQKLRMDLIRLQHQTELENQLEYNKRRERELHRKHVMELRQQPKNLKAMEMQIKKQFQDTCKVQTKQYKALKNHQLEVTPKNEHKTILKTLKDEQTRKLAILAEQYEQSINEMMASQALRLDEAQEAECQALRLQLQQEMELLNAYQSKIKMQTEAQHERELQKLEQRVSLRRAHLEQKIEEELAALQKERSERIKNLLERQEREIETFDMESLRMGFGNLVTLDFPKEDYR
Dual specificity mitogen-activated protein kinase kinase 6 (Homo sapiens), sequence (P52564 whole entry, the tested form may be a part): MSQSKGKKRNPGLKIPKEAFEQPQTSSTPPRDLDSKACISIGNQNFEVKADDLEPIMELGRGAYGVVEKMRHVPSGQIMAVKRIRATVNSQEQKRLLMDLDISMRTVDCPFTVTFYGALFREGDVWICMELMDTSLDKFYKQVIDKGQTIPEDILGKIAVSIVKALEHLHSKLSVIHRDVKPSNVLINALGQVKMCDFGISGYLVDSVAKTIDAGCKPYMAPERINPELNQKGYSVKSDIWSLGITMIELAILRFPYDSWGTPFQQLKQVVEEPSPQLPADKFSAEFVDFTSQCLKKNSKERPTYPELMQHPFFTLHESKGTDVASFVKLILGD
Epidermal growth factor receptor (Homo sapiens), P00533 [L858R], sequence (P00533 whole entry L858R): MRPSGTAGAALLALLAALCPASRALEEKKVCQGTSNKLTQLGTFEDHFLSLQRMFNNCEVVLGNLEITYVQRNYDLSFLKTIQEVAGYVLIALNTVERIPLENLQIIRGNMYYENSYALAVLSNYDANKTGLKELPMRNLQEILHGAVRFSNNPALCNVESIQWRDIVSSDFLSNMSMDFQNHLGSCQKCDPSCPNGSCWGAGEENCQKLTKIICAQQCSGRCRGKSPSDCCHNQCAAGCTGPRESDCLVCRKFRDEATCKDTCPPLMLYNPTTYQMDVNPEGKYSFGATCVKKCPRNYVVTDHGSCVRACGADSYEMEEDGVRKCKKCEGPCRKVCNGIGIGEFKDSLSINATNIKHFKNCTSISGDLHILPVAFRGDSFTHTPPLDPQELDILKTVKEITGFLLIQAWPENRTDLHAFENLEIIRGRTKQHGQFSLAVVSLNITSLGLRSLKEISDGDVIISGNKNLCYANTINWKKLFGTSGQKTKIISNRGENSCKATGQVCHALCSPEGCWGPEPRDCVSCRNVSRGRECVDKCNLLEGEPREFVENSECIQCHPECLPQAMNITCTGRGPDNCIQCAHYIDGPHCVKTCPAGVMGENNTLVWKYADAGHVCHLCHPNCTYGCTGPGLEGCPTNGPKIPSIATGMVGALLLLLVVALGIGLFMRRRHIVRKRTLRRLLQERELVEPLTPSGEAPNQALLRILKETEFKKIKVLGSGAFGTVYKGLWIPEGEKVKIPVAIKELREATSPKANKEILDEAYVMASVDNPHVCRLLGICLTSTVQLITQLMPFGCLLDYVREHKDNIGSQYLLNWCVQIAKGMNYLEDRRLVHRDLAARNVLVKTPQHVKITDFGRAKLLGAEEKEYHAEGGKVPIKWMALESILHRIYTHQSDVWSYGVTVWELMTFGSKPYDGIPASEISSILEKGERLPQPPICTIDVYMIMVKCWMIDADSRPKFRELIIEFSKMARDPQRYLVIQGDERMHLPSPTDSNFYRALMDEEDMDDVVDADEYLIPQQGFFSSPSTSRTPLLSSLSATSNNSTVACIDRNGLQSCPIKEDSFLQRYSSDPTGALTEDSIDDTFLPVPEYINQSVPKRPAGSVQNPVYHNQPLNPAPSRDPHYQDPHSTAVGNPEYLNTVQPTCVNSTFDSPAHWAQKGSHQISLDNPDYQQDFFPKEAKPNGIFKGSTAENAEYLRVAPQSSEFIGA
Vascular endothelial growth factor receptor 2, sequence (P35968 whole entry): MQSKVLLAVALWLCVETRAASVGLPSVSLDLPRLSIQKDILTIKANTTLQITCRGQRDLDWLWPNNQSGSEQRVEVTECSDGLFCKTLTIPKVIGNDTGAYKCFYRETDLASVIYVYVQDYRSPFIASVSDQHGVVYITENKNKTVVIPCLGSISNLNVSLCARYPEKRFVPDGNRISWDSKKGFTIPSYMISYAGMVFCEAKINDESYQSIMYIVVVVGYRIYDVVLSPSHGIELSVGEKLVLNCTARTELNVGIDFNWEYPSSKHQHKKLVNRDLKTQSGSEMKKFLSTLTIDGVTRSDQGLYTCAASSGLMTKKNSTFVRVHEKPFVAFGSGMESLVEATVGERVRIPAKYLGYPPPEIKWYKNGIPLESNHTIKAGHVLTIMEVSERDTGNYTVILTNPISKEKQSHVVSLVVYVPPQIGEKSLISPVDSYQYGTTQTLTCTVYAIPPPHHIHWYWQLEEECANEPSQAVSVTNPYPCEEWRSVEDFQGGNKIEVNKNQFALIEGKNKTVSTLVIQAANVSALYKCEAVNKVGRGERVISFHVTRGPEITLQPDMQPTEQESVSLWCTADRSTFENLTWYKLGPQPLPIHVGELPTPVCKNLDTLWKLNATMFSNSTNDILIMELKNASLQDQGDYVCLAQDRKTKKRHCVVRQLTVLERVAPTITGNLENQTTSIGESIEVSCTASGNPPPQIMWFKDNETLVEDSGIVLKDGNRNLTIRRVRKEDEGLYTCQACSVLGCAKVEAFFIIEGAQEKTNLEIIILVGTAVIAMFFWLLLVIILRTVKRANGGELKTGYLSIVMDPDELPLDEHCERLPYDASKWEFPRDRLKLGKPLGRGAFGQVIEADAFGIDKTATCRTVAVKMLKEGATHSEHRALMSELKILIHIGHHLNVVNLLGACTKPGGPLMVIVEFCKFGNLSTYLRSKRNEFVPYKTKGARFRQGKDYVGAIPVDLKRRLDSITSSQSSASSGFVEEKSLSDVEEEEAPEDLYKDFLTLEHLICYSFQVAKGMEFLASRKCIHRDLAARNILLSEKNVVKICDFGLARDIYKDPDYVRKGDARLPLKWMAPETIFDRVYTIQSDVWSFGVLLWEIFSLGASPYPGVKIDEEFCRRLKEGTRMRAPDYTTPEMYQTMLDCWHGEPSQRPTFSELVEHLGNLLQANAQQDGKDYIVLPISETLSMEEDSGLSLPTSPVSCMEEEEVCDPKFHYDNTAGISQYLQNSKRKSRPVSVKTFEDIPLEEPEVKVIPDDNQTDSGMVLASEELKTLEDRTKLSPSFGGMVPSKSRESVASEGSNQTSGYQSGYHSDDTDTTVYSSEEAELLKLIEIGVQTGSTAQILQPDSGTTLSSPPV

As to `Cc1ccc(NC(=O)C2(C(=O)Nc3ccc(Nc4ncc(F)c(-c5cc(F)c6nc(C)n(C(C)C)c6c5)n4)cc3)CC2)cc1`, the outcome in [1], in data set [2], in data set [16] and in data set [17] was Active. The inhibition amounted to 35% in data set [3]; 11% in data set [4]; 79% in data set [5]; 16% in data set [6]; 72% in data set [7]; 5% in [8]. For the same compound, the inhibition is 45% in data set [9]; 17% in data set [10]; 2% in [11]; 31% in data set [12]; 94% in data set [13]; 4% in data set [14]. Besides, in data set [15], the inhibition stood at 12%. For the same compound, in data set [18], the Activity entry is given as “Non-Toxic”.
As for `COc1cc2nccc(Oc3ccc(NC(=O)C4(C(=O)Nc5ccc(F)cc5)CC4)cc3)c2cc1OC` [CABOZANTINIB], the outcome in data set [19] and in data set [20] was Active. Moreover, the inhibition entry in [21] is “Active”.
